Test results published in ChEMBL document CHEMBL4270541, “Synthesis and antimicrobial evaluation of amino sugar-based naphthoquinones and isoquinoline-5,8-diones and their halogenated compounds” (Eur J Med Chem, 2018).
Values after ≈ are worked out from the molar mass of the structure shown. Active and inactive are the calls of the source. No cut-off for these calls is given here.

Key:
[1] = test system: Enterococcus faecalis; assay: Antimicrobial activity against Enterococcus faecalis INCQS 00234 ATCC 29212 assessed as zone of inhibition at 5 mg/ml after 18 to 24 hrs by disc diffusion method; type: functional; conditions: ATCC 29212 INCQS 00234, read-out: IZ
[2] = test system: Staphylococcus aureus; assay: Antimicrobial activity against Staphylococcus aureus INCQS 00015 ATCC 25923 assessed as zone of inhibition at 5 mg/ml after 18 to 24 hrs by disc diffusion method; type: functional; conditions: read-out: IZ
[3] = test system: Staphylococcus epidermidis; assay: Antimicrobial activity against Staphylococcus epidermidis INCQS 00016 ATCC 12228 assessed as zone of inhibition at 5 mg/ml after 18 to 24 hrs by disc diffusion method; type: functional; conditions: ATCC 12228 INCQS 00016, read-out: IZ
[4] = test system: Staphylococcus simulans; assay: Antimicrobial activity against Staphylococcus simulans INCQS 00254 ATCC 27851 assessed as zone of inhibition at 5 mg/ml after 18 to 24 hrs by disc diffusion method; type: functional; conditions: read-out: IZ
[5] = test system: Staphylococcus aureus; assay: Antimicrobial activity against methicillin-resistant Staphylococcus aureus BMB9393 assessed as zone of inhibition at 5 mg/ml after 18 to 24 hrs by disc diffusion method; type: functional; conditions: read-out: IZ
[6] = test system: Escherichia coli; assay: Antimicrobial activity against Escherichia coli INCQS 00033 ATCC 25922 assessed as zone of inhibition at 5 mg/ml after 18 to 24 hrs by disc diffusion method; type: functional; conditions: ATCC 25922 INCQS 00033, read-out: IZ
[7] = test system: Proteus mirabilis; assay: Antimicrobial activity against Proteus mirabilis INCQS 00095 ATCC 15290 assessed as zone of inhibition at 5 mg/ml after 18 to 24 hrs by disc diffusion method; type: functional; conditions: read-out: IZ
[8] = test system: Klebsiella pneumoniae; assay: Antimicrobial activity against Klebsiella pneumoniae INCQS 00083 ATCC 4352 assessed as zone of inhibition at 5 mg/ml after 18 to 24 hrs by disc diffusion method; type: functional; conditions: read-out: IZ
[9] = test system: Pseudomonas aeruginosa; assay: Antimicrobial activity against Pseudomonas aeruginosa INCQS 00099 ATCC 27853 assessed as zone of inhibition at 5 mg/ml after 18 to 24 hrs by disc diffusion method; type: functional; conditions: read-out: IZ
[10] = Hemolytic activity against human erythrocytes assessed as hemolysis at 200 ug/ml after 3 hrs by spectrophotometric analysis relative to control; type: ADME, cell-based, Erythrocyte; conditions: read-out: Activity
In short: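 Erythrocytes collected in citrate tubes, washed three times with PBS pH 7.4 by centrifugation and resuspended in PBS. Incubated with compounds at 200 µg/mL for 3 h at 37°C. Released hemoglobin was read in the supernatant at 545 nm against 1% Triton X-100 (complete lysis) and 1% DMSO (negative control). Below 10% hemolysis was taken as hemocompatible. Three independent experiments.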

[11] = test system: Staphylococcus epidermidis; assay: Antimicrobial activity against Staphylococcus epidermidis INCQS 00016 ATCC 12228 after 24 hrs by microdilution assay; type: functional; conditions: ATCC 12228 INCQS 00016, 24 h
[12] = test system: Escherichia coli; assay: Antimicrobial activity against Escherichia coli INCQS 00033 ATCC 25922 after 24 hrs by microdilution assay; type: functional; conditions: ATCC 25922 INCQS 00033, 24 h
[13] = test system: Pseudomonas aeruginosa; assay: Antimicrobial activity against Pseudomonas aeruginosa INCQS 00099 ATCC 27853 after 24 hrs by microdilution assay; type: functional; conditions: INCQS 00099 ATCC 27853, 24 h
[14] = test system: Staphylococcus epidermidis; assay: Ratio of MBC99.9 to MIC for Staphylococcus epidermidis INCQS 00016 ATCC 12228; type: functional, ATCC 12228 INCQS 00016
In short: (§1)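 MBC/MIC ratio from the 24 h, 37°C microdilution MIC and the agar-plating MBC (99.9% growth inhibition). A ratio ≤2 was classed as bactericidal and ≥4 as bacteriostatic.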

[15] = test system: Staphylococcus epidermidis; assay: Bactericidal activity against Staphylococcus epidermidis INCQS 00016 ATCC 12228 incubated for 24 hrs followed by transfer of microbial suspension to agar plates and measured after 24 hrs post transfer by resazurin dye-based colorimetric analysis; type: functional; conditions: ATCC 12228 INCQS 00016, 24 h, read-out: MBC99.9
In short: (§2)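 For MBC, 10 µL from each clear MIC well was plated on agar and incubated 24 h at 37°C. MBC is the minimum concentration inhibiting 99.9% of growth. […] Triplicate.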

[16] = test system: Escherichia coli; assay: Bactericidal activity against Escherichia coli INCQS 00033 ATCC 25922 incubated for 24 hrs followed by transfer of microbial suspension to agar plates and measured after 24 hrs post transfer by resazurin dye-based colorimetric analysis; type: functional; conditions: ATCC 25922 INCQS 00033, 24 h, read-out: MBC99.9; in short: as §2
[17] = test system: Pseudomonas aeruginosa; assay: Bactericidal activity against Pseudomonas aeruginosa INCQS 00099 ATCC 27853 incubated for 24 hrs followed by transfer of microbial suspension to agar plates and measured after 24 hrs post transfer by resazurin dye-based colorimetric analysis; type: functional; conditions: INCQS 00099 ATCC 27853, 24 h, read-out: MBC99.9; in short: as §2
[18] = test system: Escherichia coli; assay: Ratio of MBC99.9 to MIC for Escherichia coli INCQS 00033 ATCC 25922; type: functional, ATCC 25922 INCQS 00033; in short: as §1
[19] = test system: Pseudomonas aeruginosa; assay: Ratio of MBC99.9 to MIC for Pseudomonas aeruginosa INCQS 00099 ATCC 27853; type: functional; in short: as §1
[20] = test system: Staphylococcus aureus; assay: Antimicrobial activity against Staphylococcus aureus INCQS 00015 ATCC 25923 at 256 ug/ml after 24 hrs by microdilution assay; type: functional, organism-based
[21] = test system: Staphylococcus simulans; assay: Antimicrobial activity against Staphylococcus simulans INCQS 00254 ATCC 27851 at 256 ug/ml after 24 hrs by microdilution assay; type: functional, organism-based
[22] = test system: Staphylococcus aureus; assay: Antimicrobial activity against methicillin-resistant Staphylococcus aureus BMB9393 at 256 ug/ml after 24 hrs by microdilution assay; type: functional, organism-based
[23] = test system: Staphylococcus aureus; assay: Bactericidal activity against Staphylococcus aureus INCQS 00015 ATCC 25923 at 256 ug/ml incubated for 24 hrs followed by transfer of microbial suspension to agar plates and measured after 24 hrs post transfer by resazurin dye-based colorimetric analysis; type: functional, organism-based; in short: as §2
[24] = test system: Staphylococcus simulans; assay: Bactericidal activity against Staphylococcus simulans INCQS 00254 ATCC 27851 at 256 ug/ml incubated for 24 hrs followed by transfer of microbial suspension to agar plates and measured after 24 hrs post transfer by resazurin dye-based colorimetric analysis; type: functional, organism-based; in short: as §2
[25] = test system: Staphylococcus aureus; assay: Bactericidal activity against methicillin-resistant Staphylococcus aureus BMB9393 at 256 ug/ml incubated for 24 hrs followed by transfer of microbial suspension to agar plates and measured after 24 hrs post transfer by resazurin dye-based colorimetric analysis; type: functional, organism-based
In short: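 From MIC wells with no visible growth, 10 µL is transferred to agar plates and incubated 24 h at 37°C. MBC is the minimum concentration inhibiting 99.9% of growth. […] Triplicate.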

Structure (SMILES) | zone of inhibition at 5000 µg/mL [1] [mm] | zone of inhibition at 5000 µg/mL [2] [mm] | zone of inhibition at 5000 µg/mL [3] [mm] | zone of inhibition at 5000 µg/mL [4] [mm] | zone of inhibition at 5000 µg/mL [5] [mm] | zone of inhibition at 5000 µg/mL [6] [mm] | zone of inhibition at 5000 µg/mL [7] [mm] | zone of inhibition at 5000 µg/mL [8] [mm] | zone of inhibition at 5000 µg/mL [9] [mm] | hemolysis at 3 h, 200 ug/ml [10] [%] | further results
CC1(C)O[C@H]2[C@@H](O1)[C@@H](CNC1=CC(=O)c3ccccc3C1=O)O[C@@H]1OC(C)(C)O[C@@H]12 | 0 | 0 | 0 | 0 | 0 | 0 | 0 | 0 | 0 | < 10 | –
COC(=O)c1c(C)nc(C)c2c1C(=O)C(Cl)=C(NC[C@H]1O[C@@H]3OC(C)(C)O[C@@H]3[C@H]3OC(C)(C)O[C@H]31)C2=O | 0 | 0 | 0 | 0 | 0 | 0 | 0 | 0 | 0 | < 10 | –
COC(=O)c1c(C)nc(C)c2c1C(=O)C(Br)=C(NC[C@H]1O[C@@H]3OC(C)(C)O[C@@H]3[C@H]3OC(C)(C)O[C@H]31)C2=O | 0 | 0 | 0 | 0 | 0 | 0 | 0 | 0 | 0 | < 10 | –
CC1(C)O[C@H]2O[C@H](CNC3=CC(=O)c4ccccc4C3=O)[C@H](O)[C@H]2O1 | 0 | 0 | 0 | 0 | 0 | 0 | 0 | 0 | 0 | < 10 | –
COC(=O)c1c(C)nc(C)c2c1C(=O)C=C(N)C2=O | 0 | 0 | 0 | 0 | 0 | 0 | 0 | 0 | 0 | < 10 | –
CC1(C)O[C@H]2[C@@H](O1)[C@@H](CNC1=C(Br)C(=O)c3ccccc3C1=O)O[C@@H]1OC(C)(C)O[C@@H]12 | 0 | 0 | 0 | 0 | 0 | 0 | 0 | 0 | 0 | 10.1 to 14.4 | –
COC(=O)c1c(C)nc(C)c2c1C(=O)C(Cl)=C(NC[C@H]1O[C@@H](OC)[C@@H]3OC(C)(C)O[C@@H]31)C2=O | 0 | 0 | 0 | 0 | 0 | 0 | 0 | 0 | 0 | < 10 | –
CO[C@@H]1O[C@H](CNC2=CC(=O)c3ccccc3C2=O)[C@H]2OC(C)(C)O[C@@H]12 | 0 | 0 | 0 | 0 | 0 | 0 | 0 | 0 | 0 | < 10 | –
O=C(O)c1cn(C2CC2)c2cc(N3CCNCC3)c(F)cc2c1=O [CIPROFLOXACIN] | – | – | – | – | – | 35 | 28 | 27 | 36 | – | –
COC(=O)c1c(C)nc(C)c2c1C(=O)C=C(NC[C@H]1O[C@@H](OC)[C@@H]3OC(C)(C)O[C@@H]31)C2=O | 0 | 0 | 0 | 0 | 0 | 0 | 0 | 0 | 0 | < 10 | –
COC(=O)c1c(C)nc(C)c2c1C(=O)C(Br)=C(N)C2=O | 0 | 23 | 22 | 17 | 22 | 30 | 0 | 0 | 28 | 10.1 to 14.4 | MIC [11]: 32 µg/mL (≈ 94.4 µM); MIC [12]: 8 µg/mL (≈ 23.6 µM); MIC [13]: 32 µg/mL (≈ 94.4 µM); Ratio [14]: 1; MBC [15]: 32 µg/mL (≈ 94.4 µM); MBC [16]: 8 µg/mL (≈ 23.6 µM); MBC [17]: 32 µg/mL (≈ 94.4 µM); Ratio [18]: 1; Ratio [19]: 1; Activity [20]: inactive; Activity [21]: inactive; Activity [22]: inactive; Activity [23]: inactive; Activity [24]: inactive; Activity [25]: inactive
